Data: ChEMBL document CHEMBL1141140, “Antifungal agents. 11. N-substituted derivatives of 1-[(aryl)(4-aryl-1H-pyrrol-3-yl)methyl]-1H-imidazole: synthesis, anti-Candida activity, and QSAR studies” (2005)
Converted amounts (≈) assume the structure as drawn.

Key:
Candida albicans [1] = experiment: Ratio of the in vitro minimal inhibitory to that of bifonazole against Candida albicans (MIC(compound)/MIC(bifonazole)); assay type: functional
Outline: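 Broth microdilution per NCCLS M27-A2 against 12 Candida albicans strains (AIDS oropharyngeal, HIV vulvovaginitis isolates, ATCC 24433 and 20891, lab strains 3153 and CA2). Inoculum ~10^4 cells/mL in RPMI 1640, pH 7.0; DMSO stocks 6.4 mg/mL, twofold dilutions 0.016–64 μg/mL; read at 24 h, 28 °C, no visible growth. Mean MIC over strains converted to μmol/mL, divided by bifonazole MIC.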

Candida albicans [2] = experiment: In vitro minimal inhibitory concentration against Candida albicans with percentage of resistant strains %R = 33.33 (MIC > 64 ug/mL) at a range of 0.25-0.5 ug/mL; assay type: functional
Candida albicans [3] = experiment: In vitro concentration causing 50% inhibition of Candida albicans with percentage of resistant strains %R = 33.33 (MIC > 64 ug/mL) at a range of 0.25-0.5 ug/mL; assay type: functional
Candida albicans [4] = experiment: In vitro concentration causing 90% inhibition of Candida albicans with percentage of resistant strains %R = 33.33 (MIC > 64 ug/mL) at a range of 0.25-0.5 ug/mL; assay type: functional
Candida albicans [5] = experiment: In vitro minimal inhibitory concentration against Candida albicans with percentage of resistant strains %R = 0 (MIC > 64 ug/mL) at a range of 0.062-0.5 ug/mL; assay type: functional
Candida albicans [6] = experiment: In vitro concentration causing 50% inhibition of Candida albicans with percentage of resistant strains %R = 0 (MIC > 64 ug/mL) at a range of 0.062-0.5 ug/mL; assay type: functional
Candida albicans [7] = experiment: In vitro concentration causing 90% inhibition of Candida albicans with percentage of resistant strains %R = 0 (MIC > 64 ug/mL) at a range of 0.062-0.5 ug/mL; assay type: functional
Candida albicans [8] = experiment: In vitro minimal inhibitory concentration against Candida albicans with percentage of resistant strains %R = 33.33 (MIC > 64 ug/mL) at a range of 0.125-2 ug/mL; assay type: functional
Candida albicans [9] = experiment: In vitro concentration causing 50% inhibition of Candida albicans with percentage of resistant strains %R = 33.33 (MIC > 64 ug/mL) at a range of 0.125-2 ug/mL; assay type: functional
Candida albicans [10] = experiment: In vitro concentration causing 90% inhibition of Candida albicans with percentage of resistant strains %R = 33.33 (MIC > 64 ug/mL) at a range of 0.125-2 ug/mL; assay type: functional
Candida albicans [11] = experiment: In vitro minimal inhibitory concentration against Candida albicans with percentage of resistant strains %R = 41.66 (MIC > 64 ug/mL) at a range of 0.25-4 ug/mL; assay type: functional
Candida albicans [12] = experiment: In vitro concentration causing 50% inhibition of Candida albicans with percentage of resistant strains %R = 41.66 (MIC > 64 ug/mL) at a range of 0.25-4 ug/mL; assay type: functional
Candida albicans [13] = experiment: In vitro concentration causing 90% inhibition of Candida albicans with percentage of resistant strains %R = 41.66 (MIC > 64 ug/mL) at a range of 0.25-4 ug/mL; assay type: functional
Candida albicans [14] = experiment: In vitro concentration causing 50% inhibition of Candida albicans with percentage of resistant strains %R = 33.3 (MIC > 64 ug/mL) at a range of 0.25-32 ug/mL
Candida albicans [15] = experiment: In vitro concentration causing 90% inhibition of Candida albicans with percentage of resistant strains %R = 33.3 (MIC > 64 ug/mL) at a range of 0.25-32 ug/mL
Candida albicans [16] = experiment: In vitro minimal inhibitory concentration against Candida albicans with percentage of resistant strains %R = 33.3 (MIC > 64 ug/mL) at a range of 0.25-32 ug/mL
Candida albicans [17] = experiment: In vitro minimal inhibitory concentration against Candida albicans with percentage of resistant strains %R = 0 (MIC > 64 ug/mL) at a range of 0.016-0.5 ug/mL; assay type: functional
Candida albicans [18] = experiment: In vitro concentration causing 50% inhibition of Candida albicans with percentage of resistant strains %R = 0 (MIC > 64 ug/mL) at a range of 0.016-0.5 ug/mL; assay type: functional
Candida albicans [19] = experiment: In vitro concentration causing 90% inhibition of Candida albicans with percentage of resistant strains %R = 0 (MIC > 64 ug/mL) at a range of 0.016-0.5 ug/mL; assay type: functional
Candida albicans [20] = experiment: In vitro minimal inhibitory concentration against Candida albicans with percentage of resistant strains %R = 33.3 (MIC > 64 ug/mL) at a range of 0.065-4 ug/mL; assay type: functional
Candida albicans [21] = experiment: In vitro concentration causing 50% inhibition of Candida albicans with percentage of resistant strains %R = 33.3 (MIC > 64 ug/mL) at a range of 0.065-4 ug/mL; assay type: functional
Candida albicans [22] = experiment: In vitro concentration causing 90% inhibition of Candida albicans with percentage of resistant strains %R = 33.3 (MIC > 64 ug/mL) at a range of 0.065-4 ug/mL; assay type: functional

Row | Structure (SMILES) | Ratio (Candida albicans [1]) | also measured
1 | Fc1ccc(-n2ccc(C(c3ccccc3)n3ccnc3)c2)cc1 (stereo unspecified) | 4.1 | –
2 | c1ccc(-c2c[nH]cc2C(c2ccc3ccccc3c2)n2ccnc2)cc1 (stereo unspecified) | 3.8 | –
3 | Clc1ccc(-n2ccc(C(c3ccccc3)n3ccnc3)c2)cc1 (stereo unspecified) | 0.7 | –
4 | Cc1ccc(C(c2ccn(-c3ccc(Cl)cc3)c2)n2ccnc2)cc1 (stereo unspecified) | 1.1 | –
5 | c1ccc(C(c2ccc(-n3cccc3)cc2)n2ccnc2)cc1 (stereo unspecified) | 6.8 | –
6 | Fc1ccc(C(c2ccn(-c3ccc(Cl)cc3)c2)n2ccnc2)cc1 (stereo unspecified) | 2.8 | –
7 | Clc1ccc(-c2c[nH]cc2C(c2ccc(Cl)cc2Cl)n2ccnc2)cc1 (stereo unspecified) | 0.92 | MIC (Candida albicans [2]): 4.2 µg/mL (≈ 10.4 µM); MIC50 (Candida albicans [3]): 0.25 µg/mL (≈ 0.621 µM); MIC90 (Candida albicans [4]): 0.5 µg/mL (≈ 1.24 µM)
8 | Nc1ccc(-c2c[nH]cc2C(c2ccc(Cl)cc2Cl)n2ccnc2)cc1 (stereo unspecified) | 28 | –
9 | Oc1ccc(-c2c[nH]cc2C(c2ccc(Cl)cc2Cl)n2ccnc2)cc1 (stereo unspecified) | 26 | –
10 | CC(Cc1ccc(Cl)cc1Cl)n1ccnc1.COc1ccccc1 (stereo unspecified) | 1 | –
11 | CC(C)=CCn1cc(-c2ccc(Cl)cc2)c(C(c2ccccc2)n2ccnc2)c1 (stereo unspecified) | 0.043 | MIC (Candida albicans [5]): 0.194 µg/mL (≈ 0.483 µM); MIC50 (Candida albicans [6]): 0.065 µg/mL (≈ 0.162 µM); MIC90 (Candida albicans [7]): 0.5 µg/mL (≈ 1.24 µM)
12 | C=CCn1cc(-c2ccc(Cl)cc2)c(C(c2ccc(Cl)cc2Cl)n2ccnc2)c1 (stereo unspecified) | 0.15 | MIC (Candida albicans [8]): 0.73 µg/mL (≈ 1.65 µM); MIC50 (Candida albicans [9]): 0.5 µg/mL (≈ 1.13 µM); MIC90 (Candida albicans [10]): 2 µg/mL (≈ 4.52 µM)
13 | CCn1cc(-c2ccc(Cl)cc2Cl)c(C(c2ccccc2)n2ccnc2)c1 (stereo unspecified) | 0.33 | MIC (Candida albicans [11]): 1.46 µg/mL (≈ 3.68 µM); MIC50 (Candida albicans [12]): 1 µg/mL (≈ 2.52 µM); MIC90 (Candida albicans [13]): 2 µg/mL (≈ 5.05 µM)
14 | CCn1cc(-c2ccc(Cl)cc2)c(C(c2ccccc2)n2ccnc2)c1 (stereo unspecified) | 0.11 | MIC50 (Candida albicans [14]): 1 µg/mL (≈ 2.76 µM); MIC90 (Candida albicans [15]): 8 µg/mL (≈ 22.1 µM); MIC (Candida albicans [16]): 5.59 µg/mL (≈ 15.4 µM)
15 | CCCn1cc(-c2ccc(Cl)cc2)c(C(c2ccccc2)n2ccnc2)c1 (stereo unspecified) | 0.023 | MIC (Candida albicans [17]): 0.096 µg/mL (≈ 0.255 µM); MIC50 (Candida albicans [18]): 0.016 µg/mL (≈ 0.0426 µM); MIC90 (Candida albicans [19]): 0.032 µg/mL (≈ 0.0851 µM)
16 | Fc1ccc(C(c2ccn(-c3ccccc3)c2)n2ccnc2)cc1 (stereo unspecified) | 1.8 | –
17 | CSc1ccc(-c2c[nH]cc2C(c2ccc(Cl)cc2Cl)n2ccnc2)cc1 (stereo unspecified) | 2.8 | –
18 | FC(F)(F)c1ccc(-c2c[nH]cc2C(c2ccc(Cl)cc2Cl)n2ccnc2)cc1 (stereo unspecified) | 2.2 | –
19 | CC(Cc1ccc(N)cc1)n1ccnc1.COc1ccccc1 (stereo unspecified) | 1.4 | –
20 | Clc1ccc(C(c2ccn(-c3ccc(Cl)cc3)c2)n2ccnc2)cc1 (stereo unspecified) | 7.3 | –
21 | Clc1ccc(-c2c[nH]cc2C(c2ccccc2)n2ccnc2)cc1 (stereo unspecified) | 0.66 | MIC (Candida albicans [20]): 2.5 µg/mL (≈ 7.49 µM); MIC50 (Candida albicans [21]): 0.125 µg/mL (≈ 0.374 µM); MIC90 (Candida albicans [22]): 4 µg/mL (≈ 12 µM)
22 | N#Cc1ccc(-c2c[nH]cc2C(c2ccc(Cl)cc2Cl)n2ccnc2)cc1 (stereo unspecified) | 4.3 | –
23 | O=[N+]([O-])c1ccc(-c2c[nH]cc2C(c2ccc(Cl)cc2Cl)n2ccnc2)cc1 (stereo unspecified) | 4.5 | –
24 | Clc1ccc(C(c2c[nH]cc2-c2ccc(-c3ccccc3)cc2)n2ccnc2)c(Cl)c1 (stereo unspecified) | 4.3 | –
25 | Clc1ccc(C(c2c[nH]cc2-c2ccc(-n3cccc3)cc2)n2ccnc2)c(Cl)c1 (stereo unspecified) | 1.3 | –
